# Measurements of several laboratories.
# Target: Serine/threonine-protein kinase 4 (STK4, Homo sapiens, UniProt Q13043)
# Residues used in one study (Q13043 1-487): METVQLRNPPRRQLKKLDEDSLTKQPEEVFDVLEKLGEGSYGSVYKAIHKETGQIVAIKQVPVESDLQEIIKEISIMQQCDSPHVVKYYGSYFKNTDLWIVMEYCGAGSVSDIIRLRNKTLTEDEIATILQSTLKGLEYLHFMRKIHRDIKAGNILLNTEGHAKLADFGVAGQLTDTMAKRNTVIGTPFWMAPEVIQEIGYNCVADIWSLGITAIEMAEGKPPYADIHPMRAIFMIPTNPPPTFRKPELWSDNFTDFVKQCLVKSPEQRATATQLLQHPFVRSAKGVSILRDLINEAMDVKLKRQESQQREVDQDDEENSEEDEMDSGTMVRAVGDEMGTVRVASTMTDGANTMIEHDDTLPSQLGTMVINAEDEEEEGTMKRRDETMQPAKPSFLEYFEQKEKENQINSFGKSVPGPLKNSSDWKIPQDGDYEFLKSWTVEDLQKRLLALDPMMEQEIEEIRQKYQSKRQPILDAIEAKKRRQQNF
SMILES,test,conditions,remaining binding
CN(C)c1nccc(-c2cnn3ncccc23)n1,binding,1 µM,100%
COc1cnc(Nc2cccc(S(N)(=O)=O)c2)nc1N1CCN(c2ccccc2)C(=O)C1,"binding, competition with immobilised ligand",1 µM,98%
F[C@@H]1CCN(c2nccc(-c3cnn4ncccc34)n2)C1,binding,1 µM,91%
O=C(c1ccc(Nc2ncc(Cl)c(-c3ccc(Cl)s3)n2)cc1)N1CCC(N2CCCC2)CC1,"binding, competition with immobilised ligand",1 µM,90%
c1cncc(-c2cccc(Nc3nccc(NC4CCCCC4)n3)c2)c1,"binding, competition with immobilised ligand",10 µM,97%
O=C(NCCCN1CCOCC1)c1ccc(Nc2ncc(Cl)c(-c3ccc(Cl)s3)n2)cc1,"binding, competition with immobilised ligand",1 µM,90%
CS(=O)(=O)c1cc(C2(NC(=O)c3cncc4c3cnn4-c3ccc(F)cc3)CC2)ccn1,"cell-free assay, competition with immobilised ligand",1 µM,77%
c1cnn2ncc(-c3ccnc(N4CCC45COC5)n3)c2c1,binding,1 µM,89%
FC(F)(F)Oc1cccc(-c2cnc3ccc(-c4ccncc4)nn23)c1,"cell-free assay, competition with immobilised ligand",5 µM,100%
Cc1cnn2ncc(-c3ccnc(N(C)C)n3)c2c1,binding,1 µM,97%
O=C1CCc2cc(Nc3cc(OC4CCOCC4)c([N+](=O)[O-])cc3Cl)ccc2N1,"cell-free assay, competition with immobilised ligand",1 µM,100%
C[C@H]1CCN(c2nccc(-c3cnn4ncccc34)n2)C1,binding,1 µM,82%
CNC(=O)c1ccc(Nc2ncc(C(F)(F)F)c(NCc3nccnc3N(C)S(C)(=O)=O)n2)cc1,"cell-free assay, competition with immobilised ligand",0.1 µM,97%
Nc1ncc2c(n1)-c1c([nH]c3ccc(C#CC4CC4)cc13)CCCC2,"binding, competition with immobilised ligand",1 µM,100%
Nc1c(C(=O)NCc2ccc(C(=O)NCCCC3CCCCC3)cc2)cnn1-c1ccccc1,"cell-free assay, competition with immobilised ligand",0.1 µM,100%
O=C(Nc1c[nH]nc1C(=O)NC1CCNCC1)c1cc(F)cc(F)c1,"binding, competition with immobilised ligand",1 µM,100%
O=C(NCCCC1CCCCC1)c1ccc(CNC(=O)c2cnn(-c3ccccc3)c2C(F)(F)F)cc1,"cell-free assay, competition with immobilised ligand",0.1 µM,100%
N[C@H]1CCN(c2nccc(-c3cnn4ncccc34)n2)C1,binding,1 µM,100%
O=C(c1ccc(Nc2ncc(Cl)c(-c3cc4ccccc4s3)n2)cc1)N1CCC(N2CCCC2)CC1,"binding, competition with immobilised ligand",1 µM,100%
N#CC1(c2ccccn2)CCN(Cc2cc(C(=O)N3CCCC3)c(=O)n3ccccc23)CC1,"cell-free assay, competition with immobilised ligand",1 µM,88%
